Measured values as given in publication PMC9398548 (European journal of pharmaceutical sciences : official …, 2020).
“And” between values parts separate entries of the source, which are not always exact repeats. Equal values may be shown once. “Also recorded” adds a separate entry of the source. Read-outs that look alike come from different tables or passages of the source.

Experiments:
CEM cells = experiment: MTT cytotoxicity assay in CEM cells; format: cell-based; conditions: read-out: CEM- IC50, 48 h, Mean±SD, n=3
In short: (§1)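 Cells were grown in suspension in RPMI 1640 with 10% FBS and penicillin/streptomycin/amphotericin B at 37 °C under 5% CO2. They were seeded at ~5×10^3 cells/well, kept overnight, then exposed to test compounds diluted in DMSO for 48 h. Cells were pelleted (300 g, 4 °C, 5 min) and washed twice in phosphate buffer. MTT (5 mg/ml stock) was added for 4 h at 37 °C, formazan dissolved in DMSO, and A570 read. Triplicate; IC50 given as mean±SD.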

K562 cells = experiment: MTT cytotoxicity assay in K562 cells; format: cell-based; conditions: read-out: K562- IC50
In short: as §1

HDAC8 = biological target: T1, HDAC8 (Homo sapiens, UniProt Q9BY41); experiment: HDAC enzyme activity assay, HDAC8; format: biochemical; conditions: for HDAC-8 relative enzyme activity: primary screening at 50 μM
T1 sequence (Q9BY41 1-377): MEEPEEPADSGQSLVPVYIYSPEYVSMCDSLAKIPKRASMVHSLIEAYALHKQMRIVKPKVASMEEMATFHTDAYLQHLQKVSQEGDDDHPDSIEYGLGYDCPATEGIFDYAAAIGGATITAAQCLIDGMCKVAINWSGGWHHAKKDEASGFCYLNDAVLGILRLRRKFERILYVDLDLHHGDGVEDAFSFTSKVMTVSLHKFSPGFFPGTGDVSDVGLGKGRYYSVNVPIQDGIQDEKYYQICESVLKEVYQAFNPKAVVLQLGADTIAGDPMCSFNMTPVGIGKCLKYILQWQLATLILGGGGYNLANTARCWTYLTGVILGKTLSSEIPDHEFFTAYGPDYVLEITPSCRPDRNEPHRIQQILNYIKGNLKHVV
In short: (§2)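 Enzymes were recombinant: HDAC8, and the codon-optimised human HDAC4 catalytic domain (pET14b). Serial inhibitor dilutions in 25 mM Tris-HCl, 75 mM KCl, 0.001% Pluronic F-127, pH 8.0 were pre-incubated with enzyme for 1 h at 30 °C. Reaction ran 60 min at 30 °C with 20 μM Boc-Lys(trifluoroacetyl)-AMC and was stopped with 1.7 μM SATFMK. Trypsin (0.4 mg/ml) released AMC; fluorescence read at Ex 350/Em 450 nm. Triplicate; IC50 from dose-response curves.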

HDAC4 = HDAC4 (Homo sapiens, UniProt P56524); experiment: HDAC enzyme activity assay, HDAC4; format: biochemical
Sequence of HDAC4 (P56524 655-1084 limits assumed): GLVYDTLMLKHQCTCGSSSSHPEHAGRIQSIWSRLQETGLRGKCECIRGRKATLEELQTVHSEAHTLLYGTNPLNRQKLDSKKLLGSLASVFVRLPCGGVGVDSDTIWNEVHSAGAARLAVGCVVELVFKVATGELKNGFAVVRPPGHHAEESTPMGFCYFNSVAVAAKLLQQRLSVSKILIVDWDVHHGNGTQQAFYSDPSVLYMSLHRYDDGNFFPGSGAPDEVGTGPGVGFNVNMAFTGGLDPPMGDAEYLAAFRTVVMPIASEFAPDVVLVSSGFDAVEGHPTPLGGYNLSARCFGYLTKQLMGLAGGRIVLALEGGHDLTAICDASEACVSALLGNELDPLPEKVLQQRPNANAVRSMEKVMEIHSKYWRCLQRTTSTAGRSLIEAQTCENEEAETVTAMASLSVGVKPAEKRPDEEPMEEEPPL
In short: as §2

GLUT1 = biological target: T2, GLUT1 (Homo sapiens, UniProt P11166); format: cell-based; conditions: for IC50: GLUT1 IC50, hxt0 yeast cells expressing GLUT1, 5 mM C14-glucose, 10 minutes; for decrease of relative transport activity of GLUT1: primary screen, 100 μM compound
T2 sequence (P11166 1-492): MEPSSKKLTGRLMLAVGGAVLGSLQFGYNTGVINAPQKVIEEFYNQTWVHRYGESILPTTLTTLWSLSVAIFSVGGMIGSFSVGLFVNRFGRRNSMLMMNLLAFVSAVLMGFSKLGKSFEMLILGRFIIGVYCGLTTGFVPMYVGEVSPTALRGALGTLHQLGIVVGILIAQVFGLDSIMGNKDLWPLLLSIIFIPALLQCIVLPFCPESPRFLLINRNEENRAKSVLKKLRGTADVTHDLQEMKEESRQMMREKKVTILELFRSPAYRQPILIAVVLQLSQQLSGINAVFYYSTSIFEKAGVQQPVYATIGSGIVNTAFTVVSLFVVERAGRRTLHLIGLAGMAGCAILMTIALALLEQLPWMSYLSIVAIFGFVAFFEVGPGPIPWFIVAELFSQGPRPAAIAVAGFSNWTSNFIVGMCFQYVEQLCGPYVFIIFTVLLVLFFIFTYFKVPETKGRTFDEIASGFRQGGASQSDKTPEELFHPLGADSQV
In short: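 VW4000fgy1 hxt0 yeast carrying human GLUT1 were grown at 30 °C: first in SC-uracil/2% maltose for 2–3 days, then 1–2 days in SC-uracil/2% glucose from OD600 ~0.5. Cells were resuspended in PBS pH 7.4 at OD600 ~10 and given 5 mM C14-glucose for 10 min. Uptake was quenched with ice-cold buffer pH 5.5, filtered, and counted. Controls: 1% DMSO and 200 μM phloretin.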

GLUT5 = format: cell-based, human; conditions: up to 100 μM
In short: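 Uses hexose-transporter-null VW4000 yeast expressing human GLUT5, cultured at 30 °C and 180 rpm. Cells were grown one day in YEP/2% maltose with G418, then 1–2 days in YEP/2% fructose starting from OD600 ~0.5. Washed cells in PBS pH 7.4 (OD600 ~10) took up 10 mM C14-fructose for 10 min. Uptake was stopped with ice-cold KPi/LiCl quench buffer pH 5.5, then filtered and scintillation-counted. Controls were 1% DMSO and 100 μM MSNBA. Screening was at 100 μM; three independent measurements.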

GLUT4 = biological target: T3, GLUT4 (Homo sapiens, UniProt P14672); format: cell-based
T3 sequence (P14672 1-509): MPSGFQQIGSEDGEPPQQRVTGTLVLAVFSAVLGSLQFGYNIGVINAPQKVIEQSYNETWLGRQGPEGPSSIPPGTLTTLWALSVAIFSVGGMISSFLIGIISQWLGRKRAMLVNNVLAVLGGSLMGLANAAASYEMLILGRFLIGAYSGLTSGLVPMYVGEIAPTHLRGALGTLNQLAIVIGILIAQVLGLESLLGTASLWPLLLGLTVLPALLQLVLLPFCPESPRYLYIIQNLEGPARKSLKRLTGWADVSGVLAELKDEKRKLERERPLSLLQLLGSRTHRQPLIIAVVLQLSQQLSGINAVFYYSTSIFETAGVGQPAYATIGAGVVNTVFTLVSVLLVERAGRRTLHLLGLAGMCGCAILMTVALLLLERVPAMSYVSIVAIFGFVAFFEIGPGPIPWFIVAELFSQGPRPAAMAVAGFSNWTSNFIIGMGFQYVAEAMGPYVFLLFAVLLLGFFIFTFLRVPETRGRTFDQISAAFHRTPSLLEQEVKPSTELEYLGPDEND
In short: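 VW4000fgy1erg4 hxt0 yeast expressing human GLUT4 were cultured at 30 °C, first in SC-uracil/1% maltose and then in SC-uracil/0.2% glucose from OD600 ~0.5. Cells in PBS pH 7.4 (OD600 ~10) were fed 5 mM C14-glucose for 10 min. The reaction was quenched in ice-cold buffer pH 5.5, then filtered and scintillation-counted. Vehicle control was 1% DMSO; 200 μM phloretin served as positive control.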

Compound | IC50 (CEM cells) [µM] | IC50 (K562 cells; MTT, 48 h, Mean±SD, n=3) [µM] | IC50 (K562 cells; Homo sapiens, K562, 48 h) [µM] | other results
O=C(CN1C(=O)SC(=Cc2ccc(Br)cc2)C1=O)Nc1ccc(F)cc1F [Compound G2, 2-[5-(4-Bromobenzylidene)-2,4-dioxo-thiazolidin-3-yl]-N-(2,4-diflurophenyl)acetamide] | 47.7 ± 2.12 | > 50 |  | 
Cc1ccc(C=C2SC(=O)N(CC(=O)Nc3ccc(F)cc3F)C2=O)cc1C [Compound G4, N-[2,4-Difluorophenyl)-2-[5-(3,4-dimethylbenzylidene)-2,4-dioxothiazolidin-3-yl]acetamide] |  |  | > 50 | 
O=C(CN1C(=O)SC(=Cc2ccc(Cl)cc2)C1=O)Nc1ccc(F)cc1F [Compound G6, 2-[5-(4-Chlorobenzylidene)-2,4-dioxothiazolidin-3-yl]-N-(2,4-diflurophenyl)acetamide] | 39.3 ± 2.68 | 48.2 ± 1.23 |  | HDAC-8 relative enzyme activity (HDAC8): < 50%; IC50 (HDAC8; read-out: HDAC8 IC50, Means ±SD, n=3): 49 ± 5 µM; IC50 (HDAC4; read-out: HDAC4 IC50, Means ±SD, n=3): > 50 µM
O=C(CN1C(=O)SC(=Cc2ccc(F)cc2F)C1=O)Nc1ccc(Cl)cc1C(F)(F)F [Compound G7, N-(4-Chloro-2-trifluoromethylphenyl)-2-[5-(2,4-difluorobenzylidene)-2,4-dioxothiazolidin-3-yl] acetamide] | 40.4 ± 2.94 | 36.8 ± 1.77 |  | 
O=C(CN1C(=O)SC(=Cc2ccc(F)cc2F)C1=O)Nc1ccc(F)cc1F [Compound G8, 2-[5-(2,4-Difluorobenzylidene)-2,4-dioxothiazolidin-3-yl]-N-(2,4-diflurophenyl)acetamide] | 4.77 ± 1.51 | 34.5 ± 3.01 |  | 
O=C(CN1C(=O)SC(=Cc2ccc(F)cc2)C1=O)Nc1ccc(Cl)cc1C(F)(F)F [Compound G9, N-(4-Chloro-2-trifluoromethylphenyl)-2-[5-(4-fluorobenzylidene)-2,4-dioxothiazolidin-3-yl]acetamide] |  |  | 43.6 ± 2.23 | IC50 (HDAC8): 45 ± 5 µM; HDAC-8 relative enzyme activity (HDAC8): < 50%; IC50 (HDAC4): > 50 µM
O=C(CN1C(=O)SC(=Cc2ccc(F)cc2)C1=O)Nc1ccc(F)cc1F [Compound G10, N-(2,4-Difluoropheyl)-2-[5-(4-fluoro-benzylidene)-2,4-dioxothiazolidin-3-yl]acetamide] | 27.4 ± 3.06 | 45.4 ± 1.13 |  | 
Cc1ccc(C=C2SC(=O)N(CC(=O)Nc3ccc(F)cc3F)C2=O)cc1 [Compound G12, N-(2,4-Difluoropheyl)-2-[5-(4-methylbenzylidene)-2,4-dioxothiazolidin-3-yl]acetamide] | 9.93 ± 2.03 | > 50 |  | 
O=C(CN1C(=O)SC(=Cc2ccccc2)C1=O)Nc1ccc(F)cc1F [Compound G14, 2-[5-Benzylidene-2,4-dioxothiazolidin-3-yl]-N-(2,4-difluorophenyl)acetamide] |  |  | > 50 | 
O=C(CN1C(=O)SC(=Cc2ccc(F)cc2F)C1=O)Nc1cccc(C(F)(F)F)c1 [Compound G15, 2-(5-(2,4-difluorobenzylidene)-2,4-dioxothiazolidin-3-yl)-N-(3-(trifluoromethyl)phenyl) acetamide] | 17.3 ± 1.16 | > 50 |  | 
O=C(CN1C(=O)SC(=Cc2ccc(F)cc2)C1=O)Nc1cccc(C(F)(F)F)c1 [Compound G16, 2-(5-(4-fluorobenzylidene)-2,4-dioxothiazolidin-3-yl)-N-(3-(trifluoromethyl)phenyl)acetamide] |  |  | 23.5 ± 1.94 | IC50 (GLUT1): 26.6 µM and 26.8 µM; decrease of relative transport activity of GLUT1 (GLUT1): > 50%; GLUT5 inhibition, result in words (GLUT5): did not affect GLUT5; also recorded: neither G16 nor G17 altered the transport activity of GLUT5; IC50 (GLUT4): 21.6 ± 4.5 µM; decrease of relative transport activity of GLUT4 (GLUT4; primary screen, 100 μM compound): > 50%
O=C(CN1C(=O)SC(=Cc2ccccc2)C1=O)Nc1nc2c(Cl)cccc2s1 [Compound G17, 2-(5-benzylidene-2,4-dioxothiazolidin-3-yl)-N-(4-chlorobenzo[d]thiazol-2-yl)acetamide] |  |  | 79 ± 3.66 | IC50 (GLUT1): 12.6 ± 1.2 µM; decrease of relative transport activity of GLUT1 (GLUT1): > 50%; GLUT1 inhibition, result in words (GLUT1; up to 100 μM): selective inhibitor of GLUT1; GLUT5 inhibition, result in words (GLUT5): neither G16 nor G17 altered the transport activity of GLUT5
CC(=O)O[C@H]1C(=O)[C@@]2(C)[C@H]([C@H](OC(=O)c3ccccc3)[C@]3(O)C[C@H](OC(=O)[C@H](O)[C@@H](NC(=O)c4ccccc4)c4ccccc4)C(C)=C1C3(C)C)[C@]1(OC(C)=O)CO[C@@H]1C[C@@H]2O [Paclitaxel, reference compound] |  |  | 0.29 ± 0.15 | 
CCc1ccc(CCOc2ccc(CC3SC(=O)NC3=O)cc2)nc1 (stereo not drawn) [Pioglitazone, reference compound] |  |  | 32 ± 3.66 | 
